We go through 4 compounds from ChEMBL document CHEMBL1129331, “Synthesis and physicochemical, biological, and pharmacological properties of new bile acids amidated with cyclic amino acids” (J Med Chem, 1996).

Data set [1] is described as follows: (§1) The compound was incubated with cholylglycine hydrolase and tested for determining the stability towards C-24 Deamination. Format: ADME.
Data set [2] in a line: Critical Micellar concentration of the compound. was determined. Format: ADME. The method in brief:
(§2)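 Measured in water from surface tension, using the maximum bubble-pressure method.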

A short description of data set [3]: Water solubility of the compound. was determined. The data set is classed as ADME. To be noted: read-out: S. The method in brief:
(§3)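 Protonated form; measured on saturated solutions at pH 1.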

The nature of data set [4]: Relative lipophilicity was determined. Format: physicochemical. The note with it: C-18 reverse phase HPLC. In outline:
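C-18 reverse-phase HPLC run isocratically at 0.9 mL/min. Mobile phase 65% (v/v) aqueous methanol with 2 mM ammonium acetate, pH 7, so that all bile acids are fully ionized.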

Data set [5] can be described thus: (§4) Partition coefficient (logP). Format: physicochemical. To be noted: octanol/water. The method in brief: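 Octanol/water partition coefficient of the protonated species, calculated rather than measured.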
Data set [6] is described as follows: Acidity constant of the compound. was determined. Format: ADME.
A short description of data set [7]: Critical micellar pH of the compound. was determined. The method in brief: (§5)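 20 mL of 50 mM bile salt solution titrated with 0.1 M HCl. CMpH is taken as the pH at which precipitate of the protonated form is first seen by turbidity at 500 nm. Confirmed by back-titration with 0.1 M NaOH until the suspension clears.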
The subject of data set [8] is Rattus norvegicus. Briefly: Secretion of Bile acids in Bile Fistula rats after the iv administration of compound, expressed as the residual secretion rate. The data set is classed as ADME, organism-based. The note with it: in vivo. In outline: (§6)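 Male Sprague-Dawley rats (300-330 g), urethane-anesthetized, bile duct cannulated. After 1 h baseline, sodium salt infused via femoral vein at 10 μmol/min/kg for 1 h; bile collected at 15-min intervals for 3 h. Flow measured gravimetrically; bile acids, cholesterol and phospholipid measured enzymatically. Smax and Tmax read from secretion-time plots; Rs is the rate at hour 3. Mean ± SD, n=6.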

Data set [9] deals with Rattus norvegicus. Briefly: Secretion of cholesterol in Bile Fistula rats after the iv administration of compound, expressed as the residual secretion rate. The data set is classed as ADME, organism-based. To be noted: in vivo. The method in brief:
as §6

In data set [10] the test system is Rattus norvegicus. Briefly: Secretion of phospholipid in Bile Fistula rats after the iv administration of compound, expressed as the residual secretion rate. Format: ADME, organism-based. To be noted: in vivo. The method in brief: (§7)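 Anaesthetised (ethyl carbamate) male Sprague-Dawley rats, 300-330 g, bile duct cannulated; after 1 h baseline, bile acid sodium salts infused via femoral vein at 10 μmol/min/kg for 1 h. Bile collected 3 h at 15 min intervals; flow gravimetric; BA, cholesterol, phospholipid by enzymatic assays. Smax, Tmax from secretion-vs-time plots; Rs = rate at third hour. n=6, mean ± SD.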

Data set [11] can be described thus: Water solubility was determined. The data set is classed as ADME. The note with it: read-out: WS. The method in brief:
as §3

For data set [12], the system named is Rattus norvegicus. Briefly: Alkaline phosphatase in Bile Fistula rats after iv coinfusion of TCDCA and compound. To be noted: in vivo. The data set is classed as ADME, organism-based. In outline: (§8)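 Bile fistula Sprague-Dawley rats (200-250 g). TCDCA and test bile acid given as sodium salts, coinfused via jugular vein, each at 8 μmol/min/kg for 1 h. Bile collected at 30-min intervals for 3 h. Calcium, ALP and LDH in bile measured enzymatically; bile acid composition by HPLC (65% methanol, 15 mM ammonium acetate, pH 5.4). Mean ± SD.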

Data set [13] concerns Rattus norvegicus. Briefly: Lactate dehydrogenase in Bile Fistula rats after iv coinfusion of TCDCA and compound. To be noted: in vivo. Format: ADME, organism-based. The method in brief: as §8
Data set [14] relates to Rattus norvegicus. Briefly: Bile flow in Bile Fistula rats after iv coinfusion of TCDCA and compound. Format: ADME, organism-based. The note with it: in vivo. In outline: as §8
The subject of data set [15] is Rattus norvegicus. Briefly: Calcium output in Bile Fistula rats after iv coinfusion of TCDCA and compound. The data set is classed as ADME, organism-based. The note with it: in vivo. The method in brief: as §8
The subject of data set [16] is Rattus norvegicus. Briefly: Maximum biliary secretion rate of TCDCA after iv confusion in Bile fistula rats. Format: ADME, organism-based. The note with it: in vivo.
Data set [17] has as its system Rattus norvegicus. Briefly: Maximum biliary secretion rate of bile acids after iv confusion in Bile fistula rats. Format: ADME, organism-based. The note with it: in vivo.
The test system of data set [18] is Rattus norvegicus. Briefly: Secretion of Bile acids in Bile Fistula rats after the iv administration of compound, expressed as the maximum secretion rate. The data set is classed as ADME, organism-based. The note with it: in vivo. The method in brief:
as §7

The subject of data set [19] is Rattus norvegicus. Briefly: Secretion of Bile in Bile Fistula rats after the iv administration of compound, expressed as the maximum secretion rate. The data set is classed as ADME, organism-based. The note with it: in vivo. The method in brief: as §6
The test system of data set [20] is Rattus norvegicus. Briefly: Secretion of cholesterol in Bile Fistula rats after the iv administration of compound, expressed as the maximum secretion rate i. The data set is classed as ADME, organism-based. To be noted: in vivo. In outline: as §6
Data set [21] relates to Rattus norvegicus. Briefly: Secretion of phospholipid in Bile Fistula rats after the iv administration of compound, expressed as the maximum secretion rate. Format: ADME, organism-based. To be noted: in vivo. In outline:
as §7

Data set [22] is described as follows: as §4. The note with it: octanol/water. Format: physicochemical. This is another data set of the same source.
Data set [23] in a line: (§9) The compound was incubated with human stools and tested for determining the stability towards 7-dehydroxylation. The data set is classed as ADME, organism-based. The method in brief: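 Homogenised fresh human stool (500 mg) in 5 mL chopped meat-glucose medium with bile acid at 0.05 mM final, incubated at 37 °C; stopped with 30% KOH at 0, 4, 8, 16, 20, 24 and 72 h. Supernatant extracted on C-18 solid phase, analysed by TLC and HPLC (aqueous methanol 75%, 15 mM ammonium acetate, apparent pH 5.4).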

The nature of data set [24]: Critical micellar pH was determined. In outline:
as §5

For data set [25], the system named is Rattus norvegicus. Briefly: Secretion of Bile in Bile Fistula rats after the iv administration of compound, expressed as the residual secretion rate. The data set is classed as ADME, organism-based. The note with it: in vivo. In outline:
as §7

Data set [26] can be described thus: Critical Micellar concentration was determined. Format: ADME. In outline: as §2
In data set [27] the test system is Rattus norvegicus. Briefly: Maximum biliary secretion rate of TCDCA after iv coinfusion in Bile fistula rats. Format: ADME, organism-based. The note with it: in vivo. In outline: as §8
Data set [28] concerns Rattus norvegicus. Briefly: Maximum biliary secretion rate of bile acids after iv coinfusion in Bile fistula rats. The data set is classed as ADME, organism-based. The note with it: in vivo. The method in brief: as §8
In data set [29] the test system is Rattus norvegicus. Briefly: Secretion of cholesterol in Bile Fistula rats after the iv administration of compound, expressed as the maximum secretion rate. The data set is classed as ADME, organism-based. The note with it: in vivo. In outline: as §7
A further data set has as its system cholylglycine hydrolase. The data set is described as §1. The data set is classed as ADME. To be noted: cholylglycine hydrolase.
A short description of data set [30]: as §9. The data set is classed as ADME, organism-based. The method in brief: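 Homogenized fresh human stool (500 mg) in 5 mL chopped meat-glucose medium; bile acid added at 0.05 mM final; 37 °C. Sampled at 0–72 h and stopped with 30% KOH. Bile acids recovered by C-18 solid-phase extraction, then analyzed by TLC and by HPLC with 75% methanol/15 mM ammonium acetate, pH 5.4.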
This is another data set of the same source.

Data set [31] in a line: Acidity constant was determined. The data set is classed as ADME.

≈ marks a conversion by molar mass, not a printed value.

A word on the logP: it is a log measure of how a compound divides between an organic and an aqueous phase. A low value points to a more hydrophilic compound. One may read the pKa as the pH at which an ionisable group is half protonated. As a reminder, the half-life is the time needed for the level to fall by half in the phase considered. Higher therefore signals slow decline.

On to `C[C@H](CCC(=O)NCCS(=O)(=O)O)[C@H]1CC[C@H]2[C@@H]3C[C@H](O)C4C[C@H](O)CC[C@]4(C)[C@H]3CC[C@]12C` (stereo in doubt; form 1), for which, in [1], the T1/2 amounted to 4 h.

Take `C[C@H](CCC(=O)O)[C@H]1CC[C@H]2[C@@H]3C[C@H](O)[C@@H]4C[C@H](O)CC[C@]4(C)[C@H]3CC[C@]12C` [HYODEOXYCHOLIC_ACID]: the CMC in [2] came out at 14 mM. In data set [3], the solubility turned out to be 15 µM (≈ 5.89 µg/mL). For the same compound, in data set [4], the rK was found to be 0.89. In addition, in [5], the log partition coefficient (logP) was 4.27. The pKa in data set [6] turned out to be 5. The same compound showed a CMpH in data set [7] of 8.1.

As to `C[C@H](CCC(=O)O)[C@H]1CC[C@H]2[C@@H]3[C@@H](O)C[C@@H]4C[C@H](O)CC[C@]4(C)[C@H]3CC[C@]12C` [URSODIOL], the Rs was 0.0008 µM/min/g in the data set with Rattus norvegicus [8], 24 nM/min/kg with Rattus norvegicus [9], 0.00012 µM/min/g in the data set on Rattus norvegicus [10] and 2.82 mL/h/kg in the data set on Rattus norvegicus [25]. The CMC in data set [2] is listed as 26 mM. Moreover, the solubility in data set [11] came to 8 µM (≈ 3.14 µg/mL). In addition, in the data set with Rattus norvegicus [12], the [ALP]max was determined as 217 IU/L. Further, the “[LDH]max” value in the data set on Rattus norvegicus [13] was found to be 115 UI l-1. Moreover, the Smax in the data set with Rattus norvegicus [14] came out at 4.32 mL/h/kg; in the data set on Rattus norvegicus [15] it was 0.00018 µM/min/g; with Rattus norvegicus [16], 1.56 µM/min/kg; in the data set on Rattus norvegicus [17], 1.72 µM/min/kg; in the data set on Rattus norvegicus [18], 0.0042 µM/min/g; in the data set with Rattus norvegicus [19], 6.96 mL/h/kg. The Smax was 55 nM/min/kg in the data set with Rattus norvegicus [20] and 0.00026 µM/min/g with Rattus norvegicus [21]. For the same compound, in [4], the rK worked out at 1. The same compound registered a logP in [22] of 5.69. Moreover, in data set [23], the half-life is 2 h. In data set [24], this compound yielded a CMpH of 8.4.

With `CC(CCC(=O)NCC(=O)O)C1CC[C@H]2[C@@H]3[C@H](O)CC4C[C@H](O)CCC4(C)[C@H]3CCC12C` (some centres undefined), the Rs is 0.8 µM/min/kg with Rattus norvegicus [8], 18 nM/min/kg with Rattus norvegicus [9], 0.1 µM/min/kg with Rattus norvegicus [10] and 2.7 mL/h/kg in the data set on Rattus norvegicus [25]. The solubility in [11] stood at 8 µM (≈ 3.6 µg/mL). Also, in the data set with Rattus norvegicus [12], the [ALP]max worked out at 150 IU/L. Further, the “[LDH]max” value in the data set with Rattus norvegicus [13] came to 37 UI l-1. Moreover, in data set [26], the CMC was found to be 12 mM. Further, the Smax in the data set with Rattus norvegicus [14] is 3.78 mL/h/kg; with Rattus norvegicus [15], 0.22 µM/min/kg; in the data set with Rattus norvegicus [27], 3.13 µM/min/kg; with Rattus norvegicus [28], 3.33 µM/min/kg; in the data set on Rattus norvegicus [18], 6.1 µM/min/kg; with Rattus norvegicus [19], 4.62 mL/h/kg. Also, the Smax in the data set with Rattus norvegicus [29] was 51 nM/min/kg; in the data set on Rattus norvegicus [21] it was 0.23 µM/min/kg. The compound also gave a rK in data set [4] of 0.85. In addition, the half-life was 4 h in the data set on cholylglycine hydrolase and 2 h in [30]. Besides, in data set [5], the logP is 3.53. This compound displayed a pKa in data set [31] of 3.9. The CMpH in [24] was 7.1.
